Compound activity from PubChem.
An excerpt weighted towards active compounds, which were near 3.9% of everything screened.
TMEM16A act: activates or potentiates the mouse TMEM16A chloride channel. B-score at 10 µM. HEK293 TMEM16A/YFP-H148Q/I152L, iodide quench fluorescence; active compounds read low. 340,000 tested, 0.3% active. Q8BHY3;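 active means fluorescence-ratio B-score plate-corrected deviation score at least 3 library SD below zero, with starting fluorescence score within 5 deviations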;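 further: channel opened by trigger with iodide after compound preincubation; score built on the fluorescence ratio of max minus min over baseline; more negative score means more quench and so TMEM16A activation or potentiation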
TMEM16A inh: blocks the mouse calcium-activated chloride channel TMEM16A | HEK293 TMEM16A/YFP iodide influx fluorescence, ionomycin | normalized B-score (activity score, 25-100; higher = stronger inhibition) at 10 µM | Q8BHY3 | 310,000 tested, 1.2% active;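 active means ratio plate-corrected score three or more library SD toward inhibition, starting fluorescence score within five deviations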;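 further: score derived from kinetic fluorescence span divided by baseline fluorescence per well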
CRFR2-BP antag: antagonists of CRF-binding protein/CRF-R2 receptor complex; HEK293 CRF-R2/CRF-BP, CRF-induced calcium fluorescence; inhibition, % at 11.8 µM; 350,000 tested, 0.59% active;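 active means inhibition of the ligand-induced calcium signal above about 50% at the single tested concentration, limit read from the data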
CRFBP-R2 agonist: agonists of human CRF-binding protein/CRF-R2 receptor complex; HEK293 CRF-R2/CRF-BP, calcium dye fluorescence (FLIPR); percent of saturating CRF peptide response; activation, % at 13.2 µM; 350,000 tested, 0.46% active; AID 588473;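 active means activation of at least 50%, plus an integration ratio under a set limit after plate pattern correction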;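 further: plate controls were neutral control wells without compound for no effect and CRF at EC100 for full effect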
TAAR1 agonist: agonists of human TAAR1; CHO RD-HGA16 TAAR1, Fluo-8 calcium fluorescence; vehicle wells 0%, saturating PEA agonist 100%; activation, % at 3 µM; 360,000 tested, 0.99% active; Q96RJ0; AID 624467;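 active means activation above the mean activation of all test compounds in the run plus 3 SD, cut at about 38% in these data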
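Repeats: no replicates (n 1) | Material: CHO-derived RD-HGA16 cells with stable Gα16 and human TAAR1 | Technique: Kinetic Fluo-8 calcium fluorescence | Schedule: 17-24 h seeding, 75 min 37 °C dye, 30 min RT | Evaluation: % activation from peak over basal fluorescence ratio, DMSO-to-PEA scaled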
TAAR1 antag: human TAAR1 antagonism; inhibition, % at 3 µM; AID 624466; 360,000 tested, 1.5% active; Q96RJ0; CHO RD-HGA16 TAAR1, Fluo-8 calcium fluorescence, antagonist;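 active means inhibition above a per-plate cutoff, the mean inhibition of test compounds on that plate plus 3 SD, cut at about 49% in these data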;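 further: 0% = DMSO plus EC80 beta-PEA response and 100% = DMSO alone without agonist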
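Assay system: RD-HGA16 CHO cells with stable hTAAR1 and Gα16 / Reagent: EC80 β-phenethylamine stimulus / Doses: 3 µM, single point / Timing: dye loading 75 min at 37 °C, then 30 min room temperature / Measured by: Fluo-8 intracellular calcium dye fluorescence, real-time kinetic reads / Controls: vehicle wells and EC80 agonist wells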
TAAR1 nonsel count: counter-screen for TAAR1 antagonists: nonselective antagonists. 2,400 tested, 77% active. AID 651780. inhibition, % at 3 µM. counterscreen cell line, calcium fluorescence, antagonist mode. shares compounds with TAAR1 antag; in the data active means inhibition above about 22%;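 further: CHO-Ga16 host cells stimulated with ATP at an EC80 level; 0% = agonist EC80 plus vehicle and 100% = vehicle without agonist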
TAAR1 antag conf: human TAAR1 antagonism, confirmed | shares compounds with TAAR1 antag | TAAR1-expressing cells, fluorescence antagonist read-out | inhibition, % at 3 µM | 2,400 tested, 40% active | AID 651785; in the data active means inhibition above about 49%;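 further: CHO-Ga16 host cells challenged with agonist PEA near its EC80; 0% = agonist at EC80 plus vehicle and 100% = vehicle with no agonist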
Ga16 ag counter: nonselective Ga16 agonism, counter-screen | 2,400 tested, 18% active | Ga16-expressing cells, calcium fluorescence, agonist counterscreen | shares compounds with TAAR1 antag | activation, % at 3 µM | AID 651953; in the data active means activation above about 12%;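 further: 0% = vehicle wells and 100% = saturating stimulus response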
TAAR1 ag counter: TAAR1 agonism, antagonist counter-screen | 2,400 tested, 2% active | shares compounds with TAAR1 antag | activation, % at 3 µM | hTAAR1 cell line, fluorescence activation, agonist mode | AID 651955; in the data active means activation above about 37%;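 further: CHO cells stably expressing TAAR1 with calcium dye readout; 0% = DMSO vehicle and 100% = full agonist response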
* hit, by the source's call; i = inactive; / = no result shown.

SMILES	TMEM16A act	TMEM16A inh	CRFR2-BP antag	CRFBP-R2 agonist	TAAR1 agonist	TAAR1 antag	TAAR1 nonsel count	TAAR1 antag conf	Ga16 ag counter	TAAR1 ag counter
COc1ccc(-c2c(C#N)c(N)nc3c2CCc2ccccc2-3)cc1OC	/	i	5.8	2.1	22.6	60.1*	31.3*	51.7*	9.2	24.2
COc1ccc(-c2nc(NC(=O)c3ccc(OCC(=O)Nc4ccc(F)cc4)c(OC)c3)sc2C)cc1	i	i	-1.2	-1.1	7.4	65.2*	29.9*	47.3	9.6	10.4
O=C(CN1CCN(c2ccc(F)cc2)CC1)Nc1ccccc1C(=O)NCCc1ccccc1	i	/	-4.8	-0.5	17.6	43.3	/	/	/	/
COc1ccccc1N1CCN(C(=O)CSc2ncnc3scc(-c4ccccc4)c23)CC1	i	i	12.5	-1.8	2.6	55.9*	21.8*	33.4	4.9	9.9
N=Nc1c(O)n(CC(=O)Nc2ccccc2)c2ccccc12	i	i	-2.5	1.2	7.9	-0.9	/	/	/	/
O=C(CCC(=O)c1ccc(Br)cc1)Nc1cccnc1	i	i	14.7	2.5	5.0	-5.5	/	/	/	/
Cc1ccc(/C=N/NC(=O)CSc2nnc(-c3ccc(Cl)cc3)n2-c2ccc(Cl)cc2)o1	i	i	7.1	0.4	14.5	55.9*	22.4*	52.3*	7.1	10.4
CCc1ccccc1S(=O)(=O)Cc1ccc(C(=O)N2CCN(c3ccccn3)CC2)o1	i	i	-13.2	0.7	9.3	51.2*	25.1*	31.8	5.2	5.7
CCCCN(C(=O)COC(=O)CSc1ccc([N+](=O)[O-])cc1)c1c(N)n(CCC)c(=O)[nH]c1=O	i	i	4.9	1.6	0.1	-13.2	/	/	/	/
COc1ccc(NC(=O)CN(C)C(=O)c2cc(-c3ccc(OC)cc3)nc3ccccc23)cc1	i	i	-2.3	0.8	15.8	69.7*	32.8*	59.8*	9.6	8.0
O=S(=O)(SC1=NCCN1)c1ccccc1	i	/	6.1	1.0	12.4	-21.6	/	/	/	/
O=S(=O)(Nc1ccccc1-c1ccccc1)c1ccccc1	i	/	0.5	-2.4	-1.2	2.0	/	/	/	/
COc1ccc(OCCCC(=O)Nc2ncn[nH]2)cc1	i	i	1.8	-2.1	3.2	-10.2	/	/	/	/
O=C(Nc1cccc(-c2csc(Nc3ccccc3)n2)c1)c1ccccc1	i	i	3.0	-1.3	10.2	64.5*	27.8*	33.4	1.6	-0.3
O=C(O)CNS(=O)(=O)c1ccc(Br)s1	i	i	-7.5	-0.3	-0.4	4.4	/	/	/	/
COc1ccccc1NC(=O)COc1cccc2c1CCNC2=O	i	i	15.2	-0.8	6.0	7.7	/	/	/	/
COc1ccccc1NC(=O)CSc1nnc2ccccn12	i	/	1.5	-1.1	2.5	-1.0	/	/	/	/
COc1cc(/C=C2/C(=N)N3C=CSC3=NC2=O)ccc1OCCCOc1ccccc1C	i	i	-5.3	0.5	13.5	63.8*	26.1*	42.9	4.3	3.8
CN(C)S(=O)(=O)c1cc(NC(=O)COC(=O)CC2Sc3ccccc3NC2=O)ccc1Cl (stereo unspecified)	i	/	-24.6	7.0	21.8	62.2*	31.2*	37.8	9.5	4.9
CN(C)c1cccc(CNC(=O)c2ccc3nc([C@@H]4O[C@H](CO)[C@H](O)[C@H](O)[C@H]4O)[nH]c3c2)c1	/	/	/	/	0.5	-5.3	/	/	/	/
Cn1c(=O)c2cc(NC(=O)NCCc3cccs3)ccc2n1Cc1ccccc1	/	/	/	/	6.4	20.9	/	/	/	/
C#CCOCCOCCOCCNc1nc(N2CCN(C(=O)CCCCCCCCCCNC(=O)[C@H]([C@@H](C)CC)n3cc(CCCCN=C(N)N)nn3)CC2)nc(N2CCN(C(=O)CCCCCCCCCCNC(=O)[C@H]([C@@H](C)CC)n3cc(CCCCN=C(N)N)nn3)CC2)n1	/	i	/	/	/	/	/	/	/	/
COC(=O)c1ccccc1NC(=O)COC(=O)/C=C/c1cccs1	i	/	-8.8	0.4	8.2	59.6*	20.9	36.6	4.1	1.3
CCCN(CC1CC1)C(=O)COC(=O)c1ccc2c(c1)C(=O)N(c1ccc(OCC)cc1)C2=O	i	i	-13.4	-0.2	33.5	54.6*	30.4*	40.4	7.5	6.4
COc1ccccc1OCCC(=O)NNC(=O)c1ccccc1F	i	/	-6.3	0.4	1.0	103.0*	-6.7	-7.9	11.2	7.8
SMILES	TMEM16A act	TMEM16A inh	CRFR2-BP antag	CRFBP-R2 agonist	TAAR1 agonist	TAAR1 antag	TAAR1 nonsel count	TAAR1 antag conf	Ga16 ag counter	TAAR1 ag counter
CC(C)COc1ccc(C(=O)N/N=C/c2ccoc2)cc1	i	i	1.9	1.0	-1.1	62.3*	13.2	36.9	8.4	10.4
CCC(=O)c1ccc(OCC(=O)OCC(=O)Nc2ccc(C)c(S(=O)(=O)N3CCCCC3)c2)cc1	i	/	-1.7	-0.3	27.6	66.7*	56.1*	57.0*	16.7*	15.3
COc1ccc(N(CC(=O)Nc2ccccc2OC)S(=O)(=O)c2ccc(OC)c(OC)c2)cc1	i	i	1.0	-0.8	4.5	29.6	/	/	/	/
CC(=O)OC(C=C(C)C)C/C(C)=C/COc1c2ccoc2cc2oc(=O)ccc12 (stereo unspecified)	/	/	12.2	-1.6	3.0	69.5*	28.4*	54.4*	8.8	25.2
CC(C)OC(=O)CC(=O)CSc1nc2c(c(-c3cccs3)c1C#N)CCC2	i	i	-31.6	7.7	7.8	12.2	/	/	/	/
N#Cc1ccc2c(=O)n(-c3ccccc3)sc2c1	/	/	2.4	11.2	31.8	19.5	/	/	/	/
CCOc1ccc(CCn2c(-c3ccco3)nc3ccccc3c2=O)cc1OCC	i	i	-3.4	-0.7	12.8	57.8*	30.9*	45.0	7.2	5.5
CN(C)c1ccc(C(C(=O)NC2CCCCC2)N(Cc2ccco2)C(=O)c2snc(C(N)=O)c2N)cc1 (stereo unspecified)	i	i	46.8	-0.9	14.9	58.3*	31.2*	53.0*	7.7	12.1
Cn1c(=O)n(CCc2ccccc2)c(=O)c2c1nc1n2CCCN1CCc1ccccc1	i	i	8.5	-0.7	18.7	14.0	/	/	/	/
Cc1ccccc1N(C(=O)c1snc(C(N)=O)c1N)C(C(=O)NC1CCCCC1)c1ccc(O)cc1 (stereo unspecified)	i	i	15.9	1.7	2.6	72.5*	19.8	56.2*	5.3	2.7
